We go through 18 compounds from ChEMBL document CHEMBL1127562, “N-substituted spirosuccinimide, spiropyridazine, spiroazetidine, and acetic acid aldose reductase inhibitors derived from isoquinoline-1,3-diones. 2” (J Med Chem, 1994).

The source made the active and inactive calls. No cut-off for these calls is given here.

The test system of the first experiment is Rattus norvegicus. In words: Tested for in vivo inhibition of galactitol accumulation in the sciatic nerve of galactose-fed rats at the dose of 69.2 (mg/kg/day); NS=Not significant. The class given is functional, organism-based.
Conditions: not given
Summed up:
(§1)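 Rats fed a 20% galactose diet for 4 days, with test compound given in the diet at the stated daily dose (mg/kg/day). Read-out is inhibition of galactitol (polyol) accumulation in sciatic nerve. Values are % inhibition, mean ± SEM of six animals; p < 0.01 unless marked (some p < 0.05). NS = no significant inhibition of polyol accumulation. Tolrestat was the reference standard.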
One may read the inhibition as the change of the read-out against control, counted positive when it falls. Consider `CN1C(=O)c2ccccc2C(CC(N)=O)C1=O` (stereo unspecified), for which the inhibition result was “inactive”.
Same read-out and setting: in the case of `CN1C(=O)c2ccccc2C(CC(=O)O)C1=O` (stereo unspecified) it was “inactive”.

The subject of the next experiment is Rattus norvegicus. In words: Tested for in vivo inhibition of galactitol accumulation in the lens of galactose-fed rats at the dose of 25 (mg/kg/day); NS=Not significant. To be noted: Lens of camera-type eye. The class given is functional, organism-based.
Turning to `NC(=O)CC1C(=O)N(Cc2ccc(Br)cc2F)C(=O)c2cc(F)ccc21` (stereo unspecified), the inhibition result is “inactive”.
Regarding `NC(=O)CC1C(=O)N(Cc2ccc(Br)cc2F)C(=O)c2ccc(F)cc21` (stereo unspecified), the inhibition entry was “inactive”.

The test system of another experiment is Rattus norvegicus. As to the kind of experiment: Tested for in vivo inhibition of galactitol accumulation in the sciatic nerve of galactose-fed rats at the dose of 1.0 (mg/kg/day); NS=Not significant. The class given is functional, organism-based.
Conditions: not given
The gist of the method:
(§2)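 Rats were given a 20% galactose diet for 4 days, with the test compound administered in the diet. Sciatic nerve galactitol accumulation was measured, and activity is given as % inhibition at the stated daily dose (mg/kg/day). Values are mean ± SEM, n = 6 animals; p < 0.01 unless indicated. NS means no significant inhibition of polyol accumulation.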
As for `CCCN1C(=O)CC2(C1=O)C(=O)N(Cc1ccc(Br)cc1F)C(=O)c1ccccc12` (stereo unspecified), the inhibition result is “inactive”.
With `CN1C(=O)CC2(C1=O)C(=O)N(C)C(=O)c1ccc(Cl)cc12` (stereo unspecified), the inhibition result is “inactive”.
In the case of `CCCCN1C(=O)CC2(C1=O)C(=O)N(Cc1ccc(Br)cc1F)C(=O)c1ccccc12` (stereo unspecified), the inhibition entry was “inactive”.

In another experiment the test system is Rattus norvegicus. As to the kind of experiment: Tested for in vivo inhibition of galactitol accumulation in the lens of galactose-fed rats at the dose of 69.2 (mg/kg/day); NS=Not significant. Conditions: Lens of camera-type eye. The class given is functional, organism-based. Summed up: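 Galactosemic rats were fed 20% galactose for 4 days, with the compound mixed into the diet. […] galactitol accumulation was measured, and activity is given as % inhibition at the stated daily dose (mg/kg/day). Values are mean ± SEM of six animals; p < 0.01 unless indicated. NS means no significant inhibition of polyol accumulation.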
As for `CN1C(=O)c2ccccc2C(CC(N)=O)C1=O` (stereo unspecified), the inhibition result is “inactive”.
On to `CN1C(=O)c2ccccc2C(CC(=O)O)C1=O` (stereo unspecified), for which the inhibition entry is “inactive”.

For a further experiment, the system named is Rattus norvegicus. As to the kind of experiment: Tested for in vivo inhibition of galactitol accumulation in the sciatic nerve of galactose-fed rats at the dose of 47.7 (mg/kg/day); NS=Not significant. The class given is functional, organism-based.
Conditions: not given
Summed up: as §2
On to `COC(=O)NC(=O)CC1C(=O)N(C)C(=O)c2cc(Cl)c(Cl)cc21` (stereo unspecified), for which the inhibition result is “inactive”.
Same read-out and setting: for `COC(=O)NC(=O)CC1C(=O)N(C)C(=O)c2ccc([N+](=O)[O-])cc21` (stereo unspecified) the value was “inactive”.

Another experiment relates to Rattus norvegicus. In words: Tested for in vivo inhibition of galactitol accumulation in the sciatic nerve of galactose-fed rats at the dose of 50 (mg/kg/day). The class given is functional.
Conditions: not given
The gist of the method: as §1
What is called Inhibition is the drop in the measured response relative to a control, in per cent. A low value points to a weak effect. Compound `NN1C(=O)CC2(C1=O)C(=O)N(Cc1nc3cc(C(F)(F)F)ccc3s1)C(=O)c1ccccc12` (stereo unspecified) showed an Inhibition of 96%.
Compound `O=C1c2ccccc2C2(CC(=O)N(N=C3CCOCC3)C2=O)C(=O)N1Cc1nc2cc(C(F)(F)F)ccc2s1` (stereo unspecified) had an Inhibition of 94%.
Same read-out and setting: in the case of `O=C1c2ccccc2C2(CC(=O)N(N=C3CCCC3)C2=O)C(=O)N1Cc1nc2cc(C(F)(F)F)ccc2s1` (stereo unspecified) it was 92%.
The same measure, in the same setting: for `NN1C(=O)CC2(C1=O)C(=O)N(Cc1nc3cc(C(F)(F)F)ccc3s1)C(=O)c1ccc(F)cc12` (stereo unspecified) the value was 97%.
Still for that read-out and setting: for `CC(=O)NN1C(=O)CC2(C(=O)N(Cc3nc4cc(C(F)(F)F)ccc4s3)C(=O)c3ccccc32)C1=O` (stereo unspecified) the value was 94%; for `CC(C)=NN1C(=O)CC2(C(=O)N(Cc3nc4cc(C(F)(F)F)ccc4s3)C(=O)c3ccccc32)C1=O` (stereo unspecified), 95%.

Another experiment deals with Rattus norvegicus. As to the kind of experiment: Tested for in vivo inhibition of galactitol accumulation in the lens of galactose-fed rats at the dose of 50 (mg/kg/day). The class given is functional, Lens of camera-type eye.
Conditions: not given
Turning to `NN1C(=O)CC2(C1=O)C(=O)N(Cc1nc3cc(C(F)(F)F)ccc3s1)C(=O)c1ccccc12` (stereo unspecified), the Inhibition amounted to 61%.
`O=C1c2ccccc2C2(CC(=O)N(N=C3CCOCC3)C2=O)C(=O)N1Cc1nc2cc(C(F)(F)F)ccc2s1` (stereo unspecified) yielded an Inhibition of 41%.
`O=C1c2ccccc2C2(CC(=O)N(N=C3CCCC3)C2=O)C(=O)N1Cc1nc2cc(C(F)(F)F)ccc2s1` (stereo unspecified) showed an Inhibition of 28%.
The same measure, in the same setting: for `NN1C(=O)CC2(C1=O)C(=O)N(Cc1nc3cc(C(F)(F)F)ccc3s1)C(=O)c1ccc(F)cc12` (stereo unspecified) the value was 31%.
Consider `CC(=O)NN1C(=O)CC2(C(=O)N(Cc3nc4cc(C(F)(F)F)ccc4s3)C(=O)c3ccccc32)C1=O` (stereo unspecified), for which the Inhibition is 40%.
Consider `CC(C)=NN1C(=O)CC2(C(=O)N(Cc3nc4cc(C(F)(F)F)ccc4s3)C(=O)c3ccccc32)C1=O` (stereo unspecified), for which the Inhibition came to 37%.

Another experiment deals with Rattus norvegicus. As to the kind of experiment: Tested for in vivo inhibition of galactitol accumulation in the sciatic nerve of galactose-fed rats at the dose of 25.2 (mg/kg/day); NS=Not significant.
Conditions: not given
The class given is functional, organism-based. Summed up: as §2
As for `COC(=O)NC(=O)CC1C(=O)N(C)C(=O)c2cc(OC)ccc21` (stereo unspecified), the inhibition entry was “inactive”.
As to `NC(=O)CC1C(=O)N(Cc2ccc(Br)cc2F)C(=O)c2ccccc21` (stereo unspecified), the inhibition entry was “inactive”.

A further experiment concerns Rattus norvegicus. As to the kind of experiment: Tested for in vivo inhibition of galactitol accumulation in the lens of galactose-fed rats at the dose of 47.2 (mg/kg/day); NS=Not significant. To be noted: Lens of camera-type eye. The class given is functional, organism-based.
Take `COC(=O)NC(=O)CC1C(=O)N(C)C(=O)c2ccc(OC)cc21` (stereo unspecified): the inhibition entry is “inactive”.

In a further experiment the target is Aldo-keto reductase family 1 member B1 (Bos taurus) (UniProt P16116). In words: Inhibition of aldose reductase activity in partially purified bovine lens preparation at 10e-5 M.
Conditions: not given
Summed up:
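Partially purified bovine lens aldose reductase. Reduction of DL-glyceraldehyde substrate followed spectrophotometrically. Activity expressed as average inhibition at the tested concentrations, 1×10^-5, 1×10^-6, 1×10^-7 and 4×10^-6 M as printed; IC50 in M where given.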
Take `NN1C(=O)CC2(C1=O)C(=O)N(Cc1nc3cc(C(F)(F)F)ccc3s1)C(=O)c1ccccc12` (stereo unspecified): the inhibition entry was “inactive”.
On the same count and under the same terms, for `O=C1c2ccccc2C2(CC(=O)N(N=C3CCOCC3)C2=O)C(=O)N1Cc1nc2cc(C(F)(F)F)ccc2s1` (stereo unspecified) the value was “inactive”; for `NC(=O)CC1C(=O)N(Cc2ccc(Br)cc2F)C(=O)c2cc(F)ccc21` (stereo unspecified), “inactive”; for `COC(=O)NC(=O)CC1C(=O)N(C)C(=O)c2cc(OC)ccc21` (stereo unspecified), 72%.
As for `O=C1c2ccccc2C2(CC(=O)N(N=C3CCCC3)C2=O)C(=O)N1Cc1nc2cc(C(F)(F)F)ccc2s1` (stereo unspecified), the inhibition result was “inactive”.
In the case of `NN1C(=O)CC2(C1=O)C(=O)N(Cc1nc3cc(C(F)(F)F)ccc3s1)C(=O)c1ccc(F)cc12` (stereo unspecified), the inhibition entry was “inactive”.
The same measure, in the same setting: in the case of `CCCN1C(=O)CC2(C1=O)C(=O)N(Cc1ccc(Br)cc1F)C(=O)c1ccccc12` (stereo unspecified) it was “inactive”; in that of `COC(=O)NC(=O)CC1C(=O)N(C)C(=O)c2ccc(OC)cc21` (stereo unspecified), 53%; in that of `COC(=O)NC(=O)CC1C(=O)N(C)C(=O)c2cc(Cl)c(Cl)cc21` (stereo unspecified), 90%.
The same measure, in the same setting: for `COC(=O)NC(=O)CC1C(=O)N(C)C(=O)c2ccc([N+](=O)[O-])cc21` (stereo unspecified) the value was 67%; for `CC(=O)NN1C(=O)CC2(C(=O)N(Cc3nc4cc(C(F)(F)F)ccc4s3)C(=O)c3ccccc32)C1=O` (stereo unspecified), “inactive”.
Same read-out and setting: for `CN1C(=O)CC2(C1=O)C(=O)N(C)C(=O)c1ccc(Cl)cc12` (stereo unspecified) the value was “inactive”.
With `CC(C)=NN1C(=O)CC2(C(=O)N(Cc3nc4cc(C(F)(F)F)ccc4s3)C(=O)c3ccccc32)C1=O` (stereo unspecified), the inhibition entry is “inactive”.
On to `CN1C(=O)c2ccccc2C(CC(N)=O)C1=O` (stereo unspecified), for which the inhibition result is “inactive”.
`CN1C(=O)c2ccccc2C(CC(=O)O)C1=O` (stereo unspecified) came in with an inhibition of 70%.
`CCCCN1C(=O)CC2(C1=O)C(=O)N(Cc1ccc(Br)cc1F)C(=O)c1ccccc12` (stereo unspecified): the inhibition entry is “inactive”.
On the same count and under the same terms, in the case of `NC(=O)CC1C(=O)N(Cc2ccc(Br)cc2F)C(=O)c2ccc(F)cc21` (stereo unspecified) it was 88%; in that of `NC(=O)CC1C(=O)N(Cc2ccc(Br)cc2F)C(=O)c2ccccc21` (stereo unspecified), “inactive”.

Another experiment concerns Rattus norvegicus. In words: Tested for in vivo inhibition of galactitol accumulation in the sciatic nerve of galactose-fed rats at the dose of 47.2 (mg/kg/day); NS=Not significant. The class given is functional, organism-based.
Conditions: not given
The gist of the method: as §2
For `COC(=O)NC(=O)CC1C(=O)N(C)C(=O)c2ccc(OC)cc21` (stereo unspecified), the inhibition entry is “inactive”.

In the next experiment the test system is Rattus norvegicus. As to the kind of experiment: Tested for in vivo inhibition of galactitol accumulation in the sciatic nerve of galactose-fed rats at the dose of 25 (mg/kg/day); NS=Not significant. The class given is functional, organism-based.
Conditions: not given
Summed up: as §2
Turning to `NC(=O)CC1C(=O)N(Cc2ccc(Br)cc2F)C(=O)c2cc(F)ccc21` (stereo unspecified), the inhibition entry is “inactive”.
Still for that read-out and setting: in the case of `NC(=O)CC1C(=O)N(Cc2ccc(Br)cc2F)C(=O)c2ccc(F)cc21` (stereo unspecified) it was “inactive”.

For the next experiment, the system named is Rattus norvegicus. As to the kind of experiment: Tested for in vivo inhibition of galactitol accumulation in the lens of galactose-fed rats at the dose of 47.7 (mg/kg/day); NS=Not significant. The class given is functional, organism-based. Conditions: Lens of camera-type eye.
With `COC(=O)NC(=O)CC1C(=O)N(C)C(=O)c2cc(Cl)c(Cl)cc21` (stereo unspecified), the inhibition result is “inactive”.
The same measure, in the same setting: in the case of `COC(=O)NC(=O)CC1C(=O)N(C)C(=O)c2ccc([N+](=O)[O-])cc21` (stereo unspecified) it was “inactive”.

A further experiment deals with Rattus norvegicus. As to the kind of experiment: Tested for in vivo inhibition of galactitol accumulation in the lens of galactose-fed rats at the dose of 25.2 (mg/kg/day); NS=Not significant. The class given is functional, organism-based. To be noted: Lens of camera-type eye.
On to `COC(=O)NC(=O)CC1C(=O)N(C)C(=O)c2cc(OC)ccc21` (stereo unspecified), for which the inhibition result was “inactive”.
Regarding `NC(=O)CC1C(=O)N(Cc2ccc(Br)cc2F)C(=O)c2ccccc21` (stereo unspecified), the inhibition entry was “inactive”.
